Laboratory results: ChEMBL document CHEMBL4316611, “Design, synthesis and evaluation of novel (S)-tryptamine derivatives containing an allyl group and an aryl sulfonamide unit as anticancer agents” (Bioorg Med Chem Lett, 2019)

Experiments:
[1] = system: HepG2; experiment: Cytotoxicity in human HepG2 cells assessed as reduction in cell viability incubated for 48 hrs by MTT assay; format: functional, cell-based; conditions: HepG2, 48 h
Outline: (§1)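 MTT viability assay; cells exposed continuously to compounds for 48 h. IC50 values reported as mean ± SD. Cisplatin served as positive control.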

[2] = system: HeLa; experiment: Cytotoxicity in human HeLa cells assessed as reduction in cell viability incubated for 48 hrs by MTT assay; format: functional, cell-based; outline: as §1
[3] = system: CNE; experiment: Cytotoxicity in human CNE1 cells assessed as reduction in cell viability incubated for 48 hrs by MTT assay; format: functional, cell-based; outline: as §1
[4] = system: A549; experiment: Cytotoxicity in human A549 cells assessed as reduction in cell viability incubated for 48 hrs by MTT assay; format: functional, cell-based; conditions: A549, 48 h; outline: as §1
[5] = system: HepG2; experiment: Inhibition of colony formation in human HepG2 cells at 7.5 uM incubated for 14 days by Giemsa staining based assay; format: functional; conditions: HepG2, 336 h
Outline: (§2)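 Colony formation assay: cells exposed at 0, 2.5, 5 and 7.5 μM for 2 weeks. Colonies imaged and quantified by image analysis. Inhibition rate expressed as mean ± SD against control.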

[6] = system: HepG2; experiment: Inhibition of colony formation in human HepG2 cells incubated for 14 days by Giemsa staining based assay; format: functional, cell-based; outline: as §2
[7] = system: HepG2; experiment: Induction of apoptosis in human HepG2 cells assessed as viable cells level at 10 uM incubated for 48 hrs by Annexin V-FITC/propidium iodide staining based flow cytometry (reference value: 94.56%); format: functional
[8] = system: HepG2; experiment: Induction of apoptosis in human HepG2 cells assessed as early apoptotic cells level at 10 uM incubated for 48 hrs by Annexin V-FITC/propidium iodide staining based flow cytometry (reference value: 2.89%); format: functional
[9] = system: HepG2; experiment: Induction of apoptosis in human HepG2 cells assessed as late apoptotic cells level at 10 uM incubated for 48 hrs by Annexin V-FITC/propidium iodide staining based flow cytometry (reference value: 2.02%); format: functional
[10] = system: HepG2; experiment: Induction of apoptosis in human HepG2 cells assessed as necrotic cells level at 10 uM incubated for 48 hrs by Annexin V-FITC/propidium iodide staining based flow cytometry (reference value: 0.53%); format: functional
[11] = system: HepG2; experiment: Induction of apoptosis in human HepG2 cells assessed as viable cells level at 20 uM incubated for 48 hrs by Annexin V-FITC/propidium iodide staining based flow cytometry (reference value: 94.56%); format: functional
[12] = system: HepG2; experiment: Induction of apoptosis in human HepG2 cells assessed as early apoptotic cells level at 20 uM incubated for 48 hrs by Annexin V-FITC/propidium iodide staining based flow cytometry (reference value: 2.89%); format: functional
[13] = system: HepG2; experiment: Induction of apoptosis in human HepG2 cells assessed as late apoptotic cells level at 20 uM incubated for 48 hrs by Annexin V-FITC/propidium iodide staining based flow cytometry (reference value: 2.02%); format: functional
[14] = system: HepG2; experiment: Induction of apoptosis in human HepG2 cells assessed as necrotic cells level at 20 uM incubated for 48 hrs by Annexin V-FITC/propidium iodide staining based flow cytometry (reference value: 0.53%); format: functional
[15] = system: HepG2; experiment: Induction of apoptosis in human HepG2 cells assessed as viable cells level at 30 uM incubated for 48 hrs by Annexin V-FITC/propidium iodide staining based flow cytometry (reference value: 94.56%); format: functional
[16] = system: HepG2; experiment: Induction of apoptosis in human HepG2 cells assessed as early apoptotic cells level at 30 uM incubated for 48 hrs by Annexin V-FITC/propidium iodide staining based flow cytometry (reference value: 2.89%); format: functional
[17] = system: HepG2; experiment: Induction of apoptosis in human HepG2 cells assessed as late apoptotic cells level at 30 uM incubated for 48 hrs by Annexin V-FITC/propidium iodide staining based flow cytometry (reference value: 2.02%); format: functional
[18] = system: HepG2; experiment: Induction of apoptosis in human HepG2 cells assessed as necrotic cells level at 30 uM incubated for 48 hrs by Annexin V-FITC/propidium iodide staining based flow cytometry (reference value: 0.53%); format: functional
[19] = system: HepG2; experiment: Induction of cell cycle arrest in human HepG2 cells assessed as accumulation at G1 phase at 15 uM incubated for 24 hrs by propidium iodide staining based flow cytometry (reference value: 39.79%); format: functional
[20] = system: HepG2; experiment: Induction of cell cycle arrest in human HepG2 cells assessed as accumulation at G1 phase at 25 uM incubated for 24 hrs by propidium iodide staining based flow cytometry (reference value: 39.79%); format: functional
[21] = system: HepG2; experiment: Induction of cell cycle arrest in human HepG2 cells assessed as accumulation at G1 phase at 35 uM incubated for 24 hrs by propidium iodide staining based flow cytometry (reference value: 39.79%); format: functional
[22] = system: HepG2; experiment: Induction of cell cycle arrest in human HepG2 cells assessed as accumulation at G1 phase incubated for 24 hrs by propidium iodide staining based flow cytometry; format: functional

Compound C=CC[C@@H](Cc1c[nH]c2ccccc12)NS(=O)(=O)c1c(C(C)C)cc(C(C)C)cc1C(C)C has an IC50 [1] of 16.5 µM, an IC50 [2] of 16.5 µM and an IC50 [3] of 18.3 µM. The IC50 [4] was 18.7 µM, the inhibition at 7.5 µM [5] was 95% and the inhibition [6] was “Dose-dependent effect”. For the same compound, the Activity [7] was 89.7%, the Activity [8] was 6.63% and the Activity [9] was 2.96%. It also gave an Activity [10] of 0.69%, an Activity [11] of 73.08% and an Activity [12] of 21.29%. The Activity [13] was 4.85%, the Activity [14] was 0.75% and the Activity [15] was 25.38%. The Activity [16] was 53.46%, the Activity [17] was 20.25% and the Activity [18] was 0.91%. For the same compound, the Activity [19] was 44.89%, the Activity [20] was 48.82% and the Activity [21] was 53.35%. The Activity [22] was “Dose-dependent effect”.
